From ChEMBL document CHEMBL2203084, “Halogenated pentamethine cyanine dyes exhibiting high fidelity for G-quadruplex DNA” (Bioorg Med Chem, 2012)
Active and inactive are the calls of the source. The calls are words filed in the database; no cut-off is given here.

How the values were obtained:
Format in all cases: nucleic-acid assay
Nucleic Acid [1] = assay: Binding affinity to duplex DNA at 6:1 compound to DNA ratio by UV-spectrometer
Summary of the method: (§1)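 UV thermal denaturation in 1 cm quartz cuvettes; DNA at 2–3 µM single strand in HEPES buffer (50 mM KCl). Compound:DNA ratios 0:1 to 6:1. Absorbance followed versus temperature at 295 nm for Tel22 and 260 nm for the AATT hairpin duplex. ΔTm is the average of two independent trials, reproducible within 0.5 °C.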

Nucleic Acid [2] = assay: Binding affinity to Tel22 G-quadruplex DNA at 2:1 compound to DNA ratio by UV-spectrometer; summary of the method: as §1
Nucleic Acid [3] = assay: Binding affinity to Tel22 G-quadruplex DNA at 4:1 compound to DNA ratio by UV-spectrometer; summary of the method: as §1
Nucleic Acid [4] = assay: Binding affinity to duplex DNA by two site-mode surface plasmon resonance analysis
Summary of the method: (§2)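 SPR: 5′-biotinylated DNA captured on a streptavidin chip (350–400 RU), with a blank reference cell. Ligand series from 1 nM to 1 µM injected at 25 µL/min for 5 min to steady state, then 5 min dissociation. Surface regenerated with 10 mM glycine pH 2.5. Steady-state RU was converted using predicted RUmax. Values are the mean of two experiments.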

Nucleic Acid [5] = assay: Binding affinity to c-myc quadruplex DNA by two site-mode surface plasmon resonance analysis; summary of the method: as §2
Nucleic Acid [6] = assay: Binding affinity to Tel22 G-quadruplex DNA by two site-mode surface plasmon resonance analysis; summary of the method: as §2
Nucleic Acid [7] = assay: Binding affinity to Tel22 G-quadruplex DNA at 6:1 compound to DNA ratio by UV-spectrometer; summary of the method: as §1
Nucleic Acid [8] = assay: Binding affinity to c-myc quadruplex DNA by isothermal titration calorimetry
Summary of the method: (§3)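 ITC: ligand at 200 µM in Tris/K+ buffer injected into DNA at 20 µM in the same buffer, every 300 s, 29 injections. Heats of dilution were measured by injection into buffer and subtracted. The first injection was discarded. ΔH was from a single-site fit of heat per mole against molar ratio.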

Nucleic Acid [9] = assay: Binding affinity to duplex DNA by isothermal titration calorimetry; summary of the method: as §3
Nucleic Acid [10] = assay: Binding affinity to c-myc quadruplex DNA by mass spectrometry
Summary of the method: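 ESI-MS: c-myc DNA dialyzed against 50 mM ammonium acetate pH 7.2. Samples of 25–30 µM DNA with ligand at 0:1 to 4:1 molar ratios, infused directly at 5 µL/min. Capillary 2200 V, cone 30 V, desolvation 70 °C, source 100 °C. Spectra were collected for 10 min, with the last 2 min analyzed.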

Nucleic Acid [11] = assay: Binding affinity to Tel22 G-quadruplex DNA by isothermal titration calorimetry; summary of the method: as §3
Nucleic Acid [12] = assay: Binding affinity to Tel22 G-quadruplex DNA at 3:1 compound to DNA ratio by circular dichroism analysis
Summary of the method: (§4)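 CD spectra were recorded at 25 °C in 50 mM KCl with 4 µM single-strand quadruplex, 1 cm quartz cuvette, scan 50 nm/min, response 1 s. Ligand was titrated at increasing ligand:quadruplex ratios, and induced CD in the ligand absorbance region was assessed qualitatively.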

Nucleic Acid [13] = assay: Binding affinity to c-myc quadruplex DNA by circular dichroism analysis; summary of the method: as §4

SMILES | ΔTm (Nucleic Acid [1]) | ΔTm (Nucleic Acid [2]) | ΔTm (Nucleic Acid [3]) | Activity (Nucleic Acid [4]) | Kb (Nucleic Acid [5]) | Kb (Nucleic Acid [6]) | ΔTm (Nucleic Acid [7]) | Activity (Nucleic Acid [8]) | Activity (Nucleic Acid [9]) | Activity (Nucleic Acid [10]) | Activity (Nucleic Acid [11]) | Activity (Nucleic Acid [12]) | Activity (Nucleic Acid [13])
CC1(C)C(/C=C/C(Cl)=C/C=C2/N(CCC[N+](C)(C)C)c3ccccc3C2(C)C)=[N+](CCC[N+](C)(C)C)c2ccccc21 | 2.8 °C | 4.6 °C | 12.2 °C | inactive | 0.6 ×10⁶ /M | 0.08 ×10⁶ /M | 13.2 °C | – | – | – | – | – | –
CC1(C)C(/C=C/C(Cl)=C/C=C2/N(CCC[N+](C)(C)C)c3ccc(Br)cc3C2(C)C)=[N+](CCC[N+](C)(C)C)c2ccc(Br)cc21 | 2.5 °C | 9 °C | 16 °C | inactive | 0.2 ×10⁶ /M | 0.05 ×10⁶ /M | 21 °C | – | – | – | – | – | –
CC1(C)C(/C=C/C(Br)=C/C=C2/N(CCC[N+](C)(C)C)c3ccccc3C2(C)C)=[N+](CCC[N+](C)(C)C)c2ccccc21 | 0.1 °C | 4.6 °C | 11.6 °C | inactive | 0.07 ×10⁶ /M | 0.74 ×10⁶ /M | 15.6 °C | Active | inactive | Active | Active | – | –
CC1(C)C(/C=C/C=C/C=C2/N(CCC[N+](C)(C)C)c3ccc(Br)cc3C2(C)C)=[N+](CCC[N+](C)(C)C)c2ccc(Br)cc21 | 1.1 °C | 2.5 °C | 15.6 °C | inactive | 3.6 ×10⁶ /M | 0.59 ×10⁶ /M | – | – | inactive | – | – | Active | Active
CC1(C)C(/C=C/C(Br)=C/C=C2/N(CCC[N+](C)(C)C)c3ccc(Br)cc3C2(C)C)=[N+](CCC[N+](C)(C)C)c2ccc(Br)cc21 | 1.2 °C | 8 °C | 16.2 °C | inactive | 2 ×10⁶ /M | 0.06 ×10⁶ /M | 20.3 °C | – | inactive | – | – | Active | Active
CC1(C)C(/C=C/C(Cl)=C/C=C2/N(CCC[N+](C)(C)C)c3ccc(Cl)cc3C2(C)C)=[N+](CCC[N+](C)(C)C)c2ccc(Cl)cc21 | 2.3 °C | 7 °C | 15 °C | inactive | 0.23 ×10⁶ /M | 0.08 ×10⁶ /M | 19 °C | – | – | – | – | – | –
CC1(C)C(/C=C/C=C/C=C2/N(CCC[N+](C)(C)C)c3ccc(Cl)cc3C2(C)C)=[N+](CCC[N+](C)(C)C)c2ccc(Cl)cc21 | 0.5 °C | 3.1 °C | 8.9 °C | inactive | inactive | inactive | 13.2 °C | – | – | – | – | – | –
CC1(C)C(/C=C/C(Br)=C/C=C2/N(CCC[N+](C)(C)C)c3ccc(Cl)cc3C2(C)C)=[N+](CCC[N+](C)(C)C)c2ccc(Cl)cc21 | 1.8 °C | 8 °C | 17 °C | inactive | 0.25 ×10⁶ /M | 0.13 ×10⁶ /M | 20 °C | – | – | – | – | – | –
CC1(C)C(/C=C/C=C/C=C2/N(CCC[N+](C)(C)C)c3ccccc3C2(C)C)=[N+](CCC[N+](C)(C)C)c2ccccc21 | 0 °C | 2.1 °C | 4.6 °C | inactive | 0.07 ×10⁶ /M | 0.17 ×10⁶ /M | 8.7 °C | – | – | Active | – | Active | Active
